# Laboratory results taken from article PMC11904594 (Current Research in Microbial Sciences, 2025).
# Experiments:
# [1] = tested on: 11 bacterial strains (S. aureus, P. aeruginosa, A. baumannii, K. pneumoniae, E. coli); assay: Antimicrobial activity screening, summary over groups of strains; format: cell-based; conditions: 50 µg/ml screen
# [2] = tested on: P. aeruginosa ATCC 27,853; assay: Minimum bactericidal concentration; format: cell-based, Pseudomonas aeruginosa; conditions: lowest concentration reducing at least 99.9 % of growth, plated on LB, 37 °C, 24 h, triplicate
# A. baumannii Ab-1 [3] = assay: MIC, broth microdilution; format: cell-based, Acinetobacter baumannii; conditions: MHB II, 10^6 CFU/ml, 37 °C, 24 h, triplicate
# Procedure, shortened: (§1)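 Broth microdilution per CLSI. Strains were freshly plated on LB agar from glycerol stocks; the colistin-resistant lpxD mutant was plated on LB with 10 µg/ml colistin. Inoculum was 10^6 CFU/ml in Mueller Hinton broth II with two-fold dilutions of test compound from 100 to 0.10 µg/ml, incubated at 37 °C for 24 h. MIC was the lowest concentration with no growth.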
# A. baumannii ATCC 19,606 [4] = assay: Minimum bactericidal concentration; format: cell-based, Acinetobacter baumannii; conditions: lowest concentration reducing at least 99.9 % of growth, plated on LB, 37 °C, 24 h, triplicate
# P. aeruginosa (ST175–1) [5] = assay: MIC, broth microdilution; format: cell-based, Pseudomonas aeruginosa; conditions: MHB II, 10^6 CFU/ml, 37 °C, 24 h, triplicate
# Procedure, shortened: as §1
# E. coli ATCC 25,922 [6] = assay: MIC, broth microdilution; format: cell-based, Escherichia coli; conditions: MHB II, 10^6 CFU/ml, 37 °C, 24 h, triplicate
# Procedure, shortened: as §1
# S. aureus ATCC 29,213 [7] = assay: MIC, broth microdilution; format: cell-based, Staphylococcus aureus; conditions: MHB II, 10^6 CFU/ml, 37 °C, 24 h, triplicate
# Procedure, shortened: as §1
# A. baumannii IB010 [8] = assay: MIC, broth microdilution; format: cell-based, Acinetobacter baumannii; conditions: MHB II, 10^6 CFU/ml, 37 °C, 24 h, triplicate
# Procedure, shortened: as §1
# P. aeruginosa ST175–1 = assay: Inhibition of biofilm formation; format: cell-based, Pseudomonas aeruginosa; conditions: ¼ MIC
# Procedure, shortened: (§2)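 Medium was discarded, wells washed with PBS, and biofilm stained with 1 % crystal violet for 15 min at room temperature. After two PBS washes, stain was eluted in 70 % ethanol and read at 595 nm. SBF = (OD595 − OD595 […])/OD600: weak ≤0.5, moderate 0.5–1, strong >1. Triplicate; Kruskal-Wallis with Dunn's test.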
# K. pneumoniae CG258 [9] = assay: Minimum bactericidal concentration; format: cell-based, Klebsiella pneumoniae; conditions: lowest concentration reducing at least 99.9 % of growth, plated on LB, 37 °C, 24 h, triplicate
# A. baumannii Ab-1 [10] = assay: Inhibition of biofilm formation; format: cell-based, Acinetobacter baumannii; conditions: ¼ MIC
# Procedure, shortened: as §2
# A. baumannii Ab-1 [11] = assay: Minimum bactericidal concentration; format: cell-based, Acinetobacter baumannii; conditions: lowest concentration reducing at least 99.9 % of growth, plated on LB, 37 °C, 24 h, triplicate
# [12] = tested on: K. pneumoniae ATCC 43,816; assay: MIC, broth microdilution; format: cell-based, Klebsiella pneumoniae; conditions: MHB II, 10^6 CFU/ml, 37 °C, 24 h, triplicate
# Procedure, shortened: as §1
# [13] = tested on: K. pneumoniae ATCC 43,816; assay: Inhibition of biofilm formation; format: cell-based, Klebsiella pneumoniae; conditions: ¼ MIC
# Procedure, shortened: as §2
# A. baumannii ATCC 19,606 [14] = assay: Inhibition of biofilm formation; format: cell-based, Acinetobacter baumannii; conditions: ¼ MIC
# Procedure, shortened: as §2
# E. coli ATCC 25,922 [15] = assay: Minimum bactericidal concentration; format: cell-based, Escherichia coli; conditions: lowest concentration reducing at least 99.9 % of growth, plated on LB, 37 °C, 24 h, triplicate
# [16] = tested on: K. pneumoniae ATCC 43,816; assay: Minimum bactericidal concentration; format: cell-based, Klebsiella pneumoniae; conditions: lowest concentration reducing at least 99.9 % of growth, plated on LB, 37 °C, 24 h, triplicate
# Stability in human serum = format: in vitro ADME; conditions: 25 % (v/v)
# Procedure, shortened: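 Test compound was added to RPMI with human serum pre-equilibrated at 37 °C, giving 333.33 µM final compound and 25 % (v/v) final serum. Mixtures were stirred at 37 °C for 10, 30, 45 or 60 min. Proteins were precipitated with 96 % ethanol, cooled at 4 °C for 15 min and spun at 14,000 g. Supernatants were run on C18 RP-HPLC (TFA/CH3CN gradient, 220 nm); degradation was taken from loss of native peak area. Duplicate.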
# [17] = tested on: Galleria mellonella larvae; assay: In vivo toxicity in Galleria mellonella larvae; conditions: G. mellonella larvae, 50 µg/larvae (10 μl of 5 mg/ml), 30 °C, N=10 per group
# Procedure, shortened: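 Sixth-instar Galleria mellonella larvae (200–300 mg) were held in sawdust at 4 °C until use. Groups of ten were injected with 10 μl of test compound, colistin or 0.9 % NaCl saline control into the second rear proleg, then kept at 30 °C.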
# E. coli ESBL 1057.1 [18] = assay: Minimum bactericidal concentration; format: cell-based, Escherichia coli; conditions: lowest concentration reducing at least 99.9 % of growth, plated on LB, 37 °C, 24 h, triplicate
# K. pneumoniae CG258 [19] = assay: Inhibition of biofilm formation; format: cell-based, Klebsiella pneumoniae; conditions: ¼ MIC
# Procedure, shortened: as §2
# S. aureus ATCC 29,213 [20] = assay: Minimum bactericidal concentration; format: cell-based, Staphylococcus aureus; conditions: lowest concentration reducing at least 99.9 % of growth, plated on LB, 37 °C, 24 h, triplicate
# P. aeruginosa (ST175–1) [21] = assay: Minimum bactericidal concentration; format: cell-based, Pseudomonas aeruginosa; conditions: lowest concentration reducing at least 99.9 % of growth, plated on LB, 37 °C, 24 h, triplicate
# A. baumannii IB010 [22] = assay: Minimum bactericidal concentration; format: cell-based, Acinetobacter baumannii; conditions: lowest concentration reducing at least 99.9 % of growth, plated on LB, 37 °C, 24 h, triplicate
# K. pneumoniae CG258 [23] = assay: Time-kill assay; format: cell-based, Klebsiella pneumoniae; conditions: peptide at 2× MIC, 24 h
# Procedure, shortened: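 Broth without compound was the growth control. Samples taken at 0, 3, 6 and 24 h were diluted and plated on MH II agar for CFU counts. Each curve was run at least in duplicate.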
# 11 bacterial strains = assay: MBC, summary over all strains; format: cell-based; conditions: highest value over all strains, converted to molar
# Procedure, shortened: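 The no-peptide growth well, serially diluted and plated, served as reference. Percent growth was calculated from CFU counts; MBC was the lowest concentration giving ≥99.9 % reduction (CLSI). Triplicate.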
# S. aureus MRSA USA 300 [24] = assay: Minimum bactericidal concentration; format: cell-based, Staphylococcus aureus; conditions: lowest concentration reducing at least 99.9 % of growth, plated on LB, 37 °C, 24 h, triplicate
# K. pneumoniae CG258 [25] = assay: MIC, broth microdilution; format: cell-based, Klebsiella pneumoniae; conditions: MHB II, 10^6 CFU/ml, 37 °C, 24 h, triplicate
# Procedure, shortened: as §1
# A. baumannii ATCC 19,606 [26] = assay: MIC, broth microdilution; format: cell-based, Acinetobacter baumannii; conditions: MHB II, 10^6 CFU/ml, 37 °C, 24 h, triplicate
# Procedure, shortened: as §1
# S. aureus MRSA USA 300 [27] = assay: MIC, broth microdilution; format: cell-based, Staphylococcus aureus; conditions: MHB II, 10^6 CFU/ml, 37 °C, 24 h, triplicate
# Procedure, shortened: as §1
# E. coli ESBL 1057.1 [28] = assay: MIC, broth microdilution; format: cell-based, Escherichia coli; conditions: MHB II, 10^6 CFU/ml, 37 °C, 24 h, triplicate
# Procedure, shortened: as §1
# [29] = tested on: P. aeruginosa ATCC 27,853; assay: MIC, broth microdilution; format: cell-based, Pseudomonas aeruginosa; conditions: MHB II, 10^6 CFU/ml, 37 °C, 24 h, triplicate
# Procedure, shortened: as §1
structure (smiles),measurement,setting,value
CC[C@H](C)[C@H](NC(=O)[C@H](CCCCN)NC(=O)[C@H](CCCCN)NC(=O)[C@@H](Cc1ccccc1)NC(=O)[C@H](CC(C)C)NC(=O)[C@H](CCCCN)NC(=O)[C@@H](N)CCCCN)C(=O)N[C@@H](CC(C)C)C(=O)N[C@@H](CCCCN)C(=O)N[C@@H](Cc1ccc(O)cc1)C(=O)N[C@@H](CC(C)C)C(N)=O [BP143],growth inhibition for all Gram-negative strains tested,[1],≥ 83%
CC[C@H](C)[C@H](NC(=O)[C@H](CCCCN)NC(=O)[C@H](CCCCN)NC(=O)[C@H](Cc1ccccc1)NC(=O)[C@H](CC(C)C)NC(=O)[C@@H](CCCCN)NC(=O)[C@@H](N)CCCCN)C(=O)N[C@@H](CC(C)C)C(=O)N[C@@H](CCCCN)C(=O)N[C@@H](Cc1ccc(O)cc1)C(=O)N[C@@H](CC(C)C)C(N)=O [BP145],MBC,[2],50 µg/mL
same,MIC,A. baumannii Ab-1 [3],12.5 µg/mL
same,MBC,"A. baumannii ATCC 19,606 [4]",12.5 µg/mL
same,MIC,P. aeruginosa (ST175–1) [5],50 µg/mL
same,MIC,"E. coli ATCC 25,922 [6]",6.25 µg/mL
same,MIC,"S. aureus ATCC 29,213 [7]",50 µg/mL
same,growth inhibition of all the strains,"[1]; all strains, Gram-negative and Gram-positive",≈ 90%
same,MIC,A. baumannii IB010 [8],25 µg/mL
same,SBF index compared to BP607,P. aeruginosa ST175–1,reduced SBF indices compared to BP607
same,MBC,K. pneumoniae CG258 [9],12.5 µg/mL
same,SBF index compared to BP607,A. baumannii Ab-1 [10],reduced SBF indices compared to BP607
same,MBC,A. baumannii Ab-1 [11],12.5 µg/mL
same,MIC,[12],25 µg/mL
same,SBF index compared to BP607,[13],reduced SBF indices compared to BP607
same,SBF index compared to BP607,"A. baumannii ATCC 19,606 [14]",reduced SBF indices compared to BP607
same,MBC,"E. coli ATCC 25,922 [15]",6.25 µg/mL
same,MBC,[16],25 µg/mL
same,"remaining at 1 h, 333.33 µM",Stability in human serum,35%
same,survival after 24h,[17],70%
same,MBC,E. coli ESBL 1057.1 [18],12.5 µg/mL
same,biofilm formation,K. pneumoniae CG258 [19],inhibited biofilm formation
same,MBC,"S. aureus ATCC 29,213 [20]",50 µg/mL
same,MBC,P. aeruginosa (ST175–1) [21],50 µg/mL
same,MBC,A. baumannii IB010 [22],25 µg/mL
same,bactericidal activity in time-kill assay,K. pneumoniae CG258 [23],bactericidal
same,highest MBC observed,11 bacterial strains,35 µM
same,MBC,S. aureus MRSA USA 300 [24],50 µg/mL
same,MIC,K. pneumoniae CG258 [25],12.5 µg/mL
same,MIC,"A. baumannii ATCC 19,606 [26]",6.25 µg/mL
same,MIC,S. aureus MRSA USA 300 [27],50 µg/mL
same,MIC,E. coli ESBL 1057.1 [28],12.5 µg/mL
same,MIC,[29],50 µg/mL
